Data as given in ChEMBL document CHEMBL4393684, “Benzoic acid-derived nitrones: A new class of potential acetylcholinesterase inhibitors and neuroprotective agents” (Eur J Med Chem, 2019).
Calls of active or inactive are those of the source. The calls are words filed in the database; no cut-off is given here.

Tests used:
[1] = test system: HepG2; assay: Cytotoxicity against human HepG2 cells assessed as reduction in cell viability at 1 to 50 uM incubated for 24 hrs by resazurin dye based fluorescence assay; details: hepg2, 24 h
Method in brief: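 HepG2 hepatocellular carcinoma cells were exposed in culture medium to 1, 10 and 50 μM. Viability was measured as metabolic activity by resazurin reduction. Results are mean % of untreated control cells ± SEM (n = 4).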

[2] = target: Cholinesterase (Equus caballus) (UniProt P81908); assay: Inhibition of equine serum BChE using butyrylthiocholine iodide as substrate at 50 uM incubated for 5 mins followed by substrate addition measured for 5 mins by Ellman's method
Method in brief: (§1)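 Ellman's colorimetric method. AChE came from Electrophorus electricus and BChE from equine serum. Compounds were tested up to 50 μM, the highest concentration.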

[3] = target: Acetylcholinesterase (Electrophorus electricus) (UniProt O42275); assay: Inhibition of electric eel AChE using acetylthiocholine iodide as substrate at 50 uM incubated for 5 mins followed by substrate addition measured for 5 mins by Ellman's method; method in brief: as §1
[4] = test system: SH-SY5Y; assay: Cytotoxicity against human SH-SY5Y cells assessed as reduction in cell viability at 1 to 50 uM incubated for 24 hrs by MTT assay; assay type: cell-based
Method in brief: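 Differentiated human SH-SY5Y neuroblastoma cells were exposed in culture medium to 1, 10 and 50 μM for 24 h. Viability was read as metabolic activity by MTT reduction. Untreated cells served as control, and results are mean % of untreated controls ± SEM (n = 4).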

[5] = target: Acetylcholinesterase (Electrophorus electricus) (UniProt O42275); assay: Noncompetitive inhibition of electric eel AChE assessed as decrease in Vmax for substrate at 5 to 20 uM using acetylthiocholine iodide as substrate incubated for 5 mins followed by substrate addition measured for 5 mins by double reciprocal Lineweaver-Burk plot analysis
[6] = test system: SH-SY5Y; assay: Neuroprotective activity against t-BHP-induced oxidative stress in human SH-SY5Y cells assessed as metabolic stability at 10 to 100 uM incubated for 24 hrs by resazurin dye based fluorescence assay relative to control; assay type: functional
Method in brief: (§2)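 Differentiated SH-SY5Y cells were given test compounds at 10, 50 and 100 μM. Two protocols were used: 24 h compound pre-incubation then stressor, or stressor first then 24 h compound. Stressors were H2O2 1 mM, t-BHP 200 μM, ROT/AA 1 μM or DOX 1 μM, each for 4 h. Resazurin reduction was read as % of untreated control, four independent experiments, one-way ANOVA.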

[7] = target: Acetylcholinesterase (Electrophorus electricus) (UniProt O42275); assay: Noncompetitive inhibition of electric eel AChE assessed as effect on Km of substrate at 5 to 20 uM using acetylthiocholine iodide as substrate incubated for 5 mins followed by substrate addition measured for 5 mins by double reciprocal Lineweaver-Burk plot analysis
[8] = test system: SH-SY5Y; assay: Neuroprotective activity against ROT/AA-induced oxidative stress in human SH-SY5Y cells assessed as metabolic stability at 10 to 100 uM incubated for 24 hrs by resazurin dye based fluorescence assay relative to control; assay type: functional; method in brief: as §2
[9] = target: Acetylcholinesterase (Electrophorus electricus, UniProt O42275); assay: Inhibition of electric eel AChE assessed as inhibition constant using acetylthiocholine iodide as substrate pretreated for 5 mins followed by substrate addition measured for 5 mins by Dixon plot analysis
[10] = test system: SH-SY5Y; assay: Neuroprotective activity against DOX-induced oxidative stress in human SH-SY5Y cells assessed as metabolic stability at 10 to 100 uM incubated for 24 hrs by resazurin dye based fluorescence assay relative to control; assay type: functional; method in brief: as §2
[11] = test system: SH-SY5Y; assay: Neuroprotective activity against t-BHP-induced oxidative stress in human SH-SY5Y cells assessed as metabolic stability incubated for 24 hrs by resazurin dye based fluorescence assay relative to control; assay type: functional, cell-based; method in brief: as §2
[12] = test system: SH-SY5Y; assay: Neuroprotective activity against H2O2-induced oxidative stress in human SH-SY5Y cells assessed as metabolic stability at 10 to 100 uM incubated for 24 hrs by resazurin dye based fluorescence assay relative to control; assay type: functional; method in brief: as §2
[13] = target: Acetylcholinesterase (Electrophorus electricus) (UniProt O42275); assay: Mixed inhibition of electric eel AChE assessed as decrease in Vmax of substrate at 7.5 to 30 uM using acetylthiocholine iodide as substrate incubated for 5 mins followed by substrate addition measured for 5 mins by double reciprocal Lineweaver-Burk plot analysis
[14] = target: Acetylcholinesterase (Electrophorus electricus) (UniProt O42275); assay: Mixed inhibition of electric eel AChE assessed as decrease in Km of substrate at 7.5 to 30 uM using acetylthiocholine iodide as substrate incubated for 5 mins followed by substrate addition measured for 5 mins by double reciprocal Lineweaver-Burk plot analysis

Chain of Acetylcholinesterase (Electrophorus electricus) (O42275 24-633 limits assumed): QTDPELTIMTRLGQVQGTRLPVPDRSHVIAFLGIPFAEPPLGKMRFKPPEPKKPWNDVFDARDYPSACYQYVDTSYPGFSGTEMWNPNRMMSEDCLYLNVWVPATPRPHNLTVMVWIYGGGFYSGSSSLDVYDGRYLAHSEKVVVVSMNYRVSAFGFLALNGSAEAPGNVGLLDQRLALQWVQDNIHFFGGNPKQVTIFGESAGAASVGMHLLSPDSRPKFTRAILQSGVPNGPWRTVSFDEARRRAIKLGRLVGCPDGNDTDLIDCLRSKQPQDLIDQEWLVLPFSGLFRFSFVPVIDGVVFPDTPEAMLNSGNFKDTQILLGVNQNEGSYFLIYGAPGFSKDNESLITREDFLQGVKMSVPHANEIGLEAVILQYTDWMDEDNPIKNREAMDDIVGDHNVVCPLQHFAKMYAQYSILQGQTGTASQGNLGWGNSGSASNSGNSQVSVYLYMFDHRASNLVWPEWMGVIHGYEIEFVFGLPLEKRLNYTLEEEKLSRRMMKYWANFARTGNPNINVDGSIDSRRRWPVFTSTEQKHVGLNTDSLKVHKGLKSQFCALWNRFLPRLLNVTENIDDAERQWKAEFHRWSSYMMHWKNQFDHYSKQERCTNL
Chain of Cholinesterase (Equus caballus) (P81908 whole entry): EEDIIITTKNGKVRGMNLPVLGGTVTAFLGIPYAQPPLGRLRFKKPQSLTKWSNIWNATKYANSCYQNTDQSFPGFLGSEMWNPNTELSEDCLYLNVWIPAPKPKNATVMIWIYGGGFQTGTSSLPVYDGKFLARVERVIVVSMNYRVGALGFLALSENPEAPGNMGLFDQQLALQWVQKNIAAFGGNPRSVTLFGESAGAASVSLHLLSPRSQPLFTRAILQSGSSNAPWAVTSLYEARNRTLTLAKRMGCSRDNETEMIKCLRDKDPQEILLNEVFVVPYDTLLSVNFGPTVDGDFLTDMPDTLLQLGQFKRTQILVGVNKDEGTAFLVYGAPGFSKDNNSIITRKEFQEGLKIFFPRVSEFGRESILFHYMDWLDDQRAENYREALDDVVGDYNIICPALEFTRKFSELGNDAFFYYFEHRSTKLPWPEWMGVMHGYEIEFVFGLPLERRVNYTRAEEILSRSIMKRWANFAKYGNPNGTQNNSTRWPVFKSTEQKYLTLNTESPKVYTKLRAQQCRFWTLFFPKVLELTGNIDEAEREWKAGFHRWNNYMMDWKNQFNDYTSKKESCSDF
Chain of Acetylcholinesterase (O42275 whole entry): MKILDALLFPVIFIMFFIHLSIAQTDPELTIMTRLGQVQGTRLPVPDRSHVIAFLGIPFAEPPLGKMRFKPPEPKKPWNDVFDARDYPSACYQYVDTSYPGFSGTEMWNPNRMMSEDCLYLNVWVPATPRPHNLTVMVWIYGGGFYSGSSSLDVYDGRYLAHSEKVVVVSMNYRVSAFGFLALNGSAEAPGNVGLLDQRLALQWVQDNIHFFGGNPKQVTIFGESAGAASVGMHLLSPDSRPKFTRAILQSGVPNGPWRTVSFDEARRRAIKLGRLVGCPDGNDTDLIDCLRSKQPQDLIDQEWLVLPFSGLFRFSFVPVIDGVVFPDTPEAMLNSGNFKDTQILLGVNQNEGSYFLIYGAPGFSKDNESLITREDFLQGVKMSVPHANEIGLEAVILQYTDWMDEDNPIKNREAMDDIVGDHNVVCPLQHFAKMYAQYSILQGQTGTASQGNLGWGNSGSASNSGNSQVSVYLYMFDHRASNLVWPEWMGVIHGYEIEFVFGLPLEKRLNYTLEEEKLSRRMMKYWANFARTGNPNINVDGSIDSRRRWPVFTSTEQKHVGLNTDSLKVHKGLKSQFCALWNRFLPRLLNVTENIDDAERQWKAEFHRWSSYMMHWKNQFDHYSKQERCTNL

## COc1cc(C(=O)NCCCCC/C=[N+](\[O-])C2CCCCC2)cc(OC)c1OC
[1]
  Activity: Non-Toxic
[2]
  inhibition: inactive
[3]
  inhibition: inactive
[4]
  Activity: Non-Toxic

## COc1ccc(C(=O)NCCCCC/C=[N+](\[O-])Cc2ccccc2)cc1OC
[1]
  Activity: Non-Toxic
[2]
  inhibition: inactive
[3]
  inhibition: inactive
[4]
  Activity: Non-Toxic

## COc1ccc(C(=O)NCCCCCCCCC/C=[N+](\[O-])C(C)(C)C)cc1OC
[1]
  Activity: Non-Toxic
[2]
  inhibition: inactive
[4]
  Activity: Non-Toxic

## COc1cccc(C(=O)NCCCCC/C=[N+](\[O-])C2CCCCC2)c1
[1]
  Activity: Non-Toxic
[2]
  inhibition: inactive
[3]
  inhibition: inactive
[4]
  Activity: Non-Toxic

## COc1cc(C(=O)NCCCCCCCCC/C=[N+](\[O-])C(C)(C)C)cc(OC)c1OC
[1]
  Activity: Non-Toxic
[2]
  inhibition: inactive
[4]
  Activity: Non-Toxic

## COc1cc(C(=O)NCCCCCCC/C=[N+](\[O-])C(C)(C)C)cc(OC)c1OC
[1]
  Activity: Non-Toxic
[2]
  inhibition: inactive
[4]
  Activity: Non-Toxic

## COc1ccc(C(=O)NCCCCC/C=[N+](\[O-])C(C)(C)C)cc1
[1]
  Activity: Non-Toxic
[2]
  inhibition: inactive
[4]
  Activity: Non-Toxic

## COc1cccc(C(=O)NCCCCC/C=[N+](\[O-])C(C)(C)C)c1
[1]
  Activity: Non-Toxic
[2]
  inhibition: inactive
[4]
  Activity: Non-Toxic

## CC(C)(C)/[N+]([O-])=C/CCCCCNC(=O)c1ccccc1
[1]
  Activity: Non-Toxic
[2]
  inhibition: inactive
[3]
  inhibition: inactive
[4]
  Activity: Non-Toxic

## COc1cccc(C(=O)NCCCCC/C=[N+](\[O-])Cc2ccccc2)c1
[1]
  Activity: Non-Toxic
[2]
  inhibition: inactive
[3]
  inhibition: inactive
[4]
  Activity: Non-Toxic

## COc1ccc(C(=O)NCCCCCCC/C=[N+](\[O-])C(C)(C)C)cc1OC
[1]
  Activity: Non-Toxic
[2]
  inhibition: inactive
[4]
  Activity: Non-Toxic

## COc1ccc(C(=O)NCCCCC/C=[N+](\[O-])C2CCCCC2)cc1
[1]
  Activity: Non-Toxic
[2]
  inhibition: inactive
[3]
  inhibition: inactive
[4]
  Activity: Non-Toxic

## COc1ccc(C(=O)NCCCCC/C=[N+](\[O-])Cc2ccccc2)cc1
[1]
  Activity: Non-Toxic
[2]
  inhibition: inactive
[3]
  inhibition: inactive
[4]
  Activity: Non-Toxic

## COc1ccc(C(=O)NCCCCC/C=[N+](\[O-])C(C)(C)C)cc1OC
[5]
  inhibition: Active
[1]
  Activity: Non-Toxic
[6]
  Activity: 44.3%
[2]
  inhibition: inactive
[7]
  inhibition: Active
[8]
  Activity: 20.7%
[9]
  Ki: 5.2 µM
[10]
  Activity: 32.9%
[11]
  Activity: Dose-dependent effect
[12]
  Activity: 50.3%
[4]
  Activity: 107 to 122%

## COc1cc(C(=O)NCCCCC/C=[N+](\[O-])C(C)(C)C)cc(OC)c1OC
[1]
  Activity: Non-Toxic
[13]
  inhibition: Active
[6]
  Activity: inactive
[2]
  inhibition: inactive
[8]
  Activity: inactive
[10]
  Activity: inactive
[14]
  inhibition: Active
[12]
  Activity: inactive
[4]
  Activity: 107 to 122%

## COc1ccc(C(=O)NCCCCC/C=[N+](\[O-])C2CCCCC2)cc1OC
[1]
  Activity: Non-Toxic
[2]
  inhibition: inactive
[3]
  inhibition: inactive
[4]
  Activity: Non-Toxic

## O=C(NCCCCC/C=[N+](\[O-])Cc1ccccc1)c1ccccc1
[1]
  Activity: Non-Toxic
[2]
  inhibition: inactive
[3]
  inhibition: inactive
[4]
  Activity: Non-Toxic

## COc1cc(C(=O)NCCCCC/C=[N+](\[O-])Cc2ccccc2)cc(OC)c1OC
[1]
  Activity: Non-Toxic
[2]
  inhibition: inactive
[3]
  inhibition: inactive
[4]
  Activity: Non-Toxic

## O=C(NCCCCC/C=[N+](\[O-])C1CCCCC1)c1ccccc1
[1]
  Activity: Non-Toxic
[2]
  inhibition: inactive
[3]
  inhibition: inactive
[4]
  Activity: Non-Toxic
